Drawing on ChEMBL document CHEMBL4513216, “Probing the Open Global Health Chemical Diversity Library for Multistage-Active Starting Points for Next-Generation Antimalarials” (ACS Infect Dis, 2020), this text covers cytotoxicity for 94 molecules.

The data set can be described thus: Toxicity liver stage against HepG2, at 10uM. Set-up: test concentration 10 uM, cell line HepG2-A16-CD81EGFP. The conditions noted are these: human, HepG2-A16-CD81EGFP cells; read-out: INHIBITION
The format is cell-based. The method, boiled down:
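Uninfected HepG2-A16-CD81EGFP cells, 3 × 10^3 per well, 1536-well, plated on prespotted compound at 10 μM final, parasite-free screening media added to match infected plates; puromycin 10 μM positive, DMSO 0.5% negative; run in parallel with 48 h PbLuc assay at 37 °C, 5% CO2; viability by CellTiter-Glo luminescence, normalized to controls.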
For the molecule `CCN1CCN(C(C)CNC(=O)Nc2nnc(C)s2)CC1` (centres undefined), the cytotoxicity at 10 µM is -12.2%.
The value for `Cc1cc(C)n2c(CCCNS(=O)(=O)c3ccccc3)nnc2n1` was 1.18%.
The same measure for `COc1ccc2cnn(CC(=O)NCC3CCCO3)c(=O)c2c1OC` (centres undefined): 4.81%; for `COCCN1C[C@H]2CCN(C(=O)Nc3ccccc3C)CC[C@H]2S1(=O)=O`: 0.64%; for `COc1cccc(N2CC3(CCN(c4cc(OC)ncn4)C3)CC2=O)c1` (centres undefined): 21.7%.
The same measure for `CN(C)C(=O)CNC(=O)c1nc2c(s1)CCCN2Cc1ccccc1`: 8.13%; for `CC(=O)N1CCCc2sc(C(=O)Nc3ccc(C)nc3)nc21`: 7.46%.
`O=C(NC1CCCC1)c1nc2c(o1)CN(C(=O)CO)C2`: the cytotoxicity at 10 µM turned out to be 10%.
The same measure for `CS(=O)(=O)N1CCC2(CC1)CC(OCC1CCOCC1)CO2` (centres undefined): 8.16%; for `CCS(=O)(=O)N1CC[C@H]2OCC[C@@]2(c2nnc(C)o2)C1`: 7.95%; for `Cc1noc(C2CN(S(=O)(=O)C3CC3)Cc3ccnn3C2)n1` (centres undefined): 7.19%.
The same measure for `CC1=N[C@@]2(CC[C@@H]3CN(C(=O)NC(C)C)C[C@@H]32)C(=O)N1CC(C)C`: 7.74%; for `CCc1nc(C#N)c(N2CCC(c3nc(-c4ccccc4)no3)CC2)o1`: 0.689%; for `Cc1oc(-c2nc(C#N)c(NC(C)C)o2)cc1S(=O)(=O)N1CCCC1`: 5.61%.
The same measure for `COc1ccc2c(ccn2CCN)c1`: -0.73%; for `CC(C)n1cc(N2CC(C(=O)N3CCN(C)CC3)CC2=O)cn1` (centres undefined): 1.44%.
Regarding `CCC(=O)N1CCCCC1c1nc(O)c2c(n1)CN(C(=O)C1CC1)CC2` (centres undefined), the cytotoxicity at 10 µM was found to be 1.23%.
Regarding `NC(=O)N1CCC(NCc2cc(Br)ccc2Cl)CC1`, the cytotoxicity at 10 µM was -6.43%.
The same measure for `Cc1ncncc1C(=O)N1CCCN(Cc2ncc(Cl)n2C)CC1`: 6.45%.
The same measure for `Cc1nnc(CN(C)CCc2nc(-c3cccc(Cl)c3)no2)n1C`: 2.53%; for `Cc1ccccc1C(C#N)NC(=O)c1cccc2c1OCCO2` (centres undefined): -3.38%; for `CC(C)N1CCC(O)(CNC(=O)CC2OCCc3ccccc32)CC1` (centres undefined): 5.02%.
The value for `Cc1cc(NC(=O)NC(C)CN2CCN(c3ccccc3)CC2)on1` (centres undefined) was 11.5%.
As to `CC(Oc1cc(Cl)cc(Cl)c1)C(=O)NCCS(N)(=O)=O` (centres undefined), the cytotoxicity at 10 µM was -11.7%.
The same measure for `FCCOc1cccc(NCc2c[nH]nc2-c2cccnc2)c1`: 1.14%; for `COC(=O)c1sc2cccc(F)c2c1CNC(=O)C1CC1`: -11.4%.
The same measure for `OCC1CCN(Cc2cc3c(cc2Br)OCCO3)CC1`: 6.84%; for `Cc1cccc(C)c1NC(=O)CN(C)C(C)c1nc(C(C)(C)C)no1` (centres undefined): -6.85%; for `CCCn1nc2c(cc1=O)CN(Cc1nc(C)c3ccccc3n1)CC2`: -2.45%.
The same measure for `Cn1nc2c(cc1=O)CN(c1ncnc3ccsc13)CC2`: 9.3%.
Take `c1ccc(-c2cnc(CNC3CCc4ncnn4C3)o2)cc1` (centres undefined): the cytotoxicity at 10 µM was -3.78%.
As to `O=C(CN1CCOc2ccc(Cl)cc21)NCCCn1ccnc1`, the cytotoxicity at 10 µM was -7.49%.
The value for `CC(C)Cc1nc(CN(C)CCOc2ccccc2F)no1` was -0.731%; that for `CSCC(C)CNC(=O)N1CCSC(C)(C)C1` (centres undefined) was 0.873%; that for `COc1cccc(CN(C)S(=O)(=O)N2CCOCC2)c1` was -8.62%.
The value for `CS(=O)(=O)NCC1CCCCN1C(=O)Nc1cccnc1N1CCCC1` (centres undefined) was -3.45%; that for `Cc1ccc(S(=O)(=O)NC(=O)c2c(C)noc2C(C)C)cc1C` was -9.11%; that for `CN1Cc2ccccc2CC2(CCN(Cc3nccn3C)CC2)C1=O` was 7.81%.
The same measure for `CCN(C(=O)c1nc2c(s1)CCCN2c1ccc(C)nn1)C(C)C`: 3.86%; for `Cn1cc(CN2Cc3cn(C)nc3C(COCC3CC3)C2)cn1` (centres undefined): -69.8%; for `Cc1nc(CN2C(=O)CC[C@@H]3[C@H]2CCN3C(=O)c2ccno2)cs1`: -82.7%.
On to `Cn1cccc1C(=O)N1CCc2ncnc(N3CCOCC3)c2CC1`, for which the cytotoxicity at 10 µM is -74.3%.
With `O=C(c1cccs1)N1CC[C@H]2[C@@H]1CCC(=O)N2c1cccnc1`, the cytotoxicity at 10 µM was -74.3%.
The same measure for `O=C(c1cscn1)N1CCC2(CC1)CN(c1ccccn1)CCO2`: -71%; for `Cc1ccc(CN2CCCC23CCN(S(=O)(=O)c2ccccc2)C3)o1` (centres undefined): 0.642%.
The same measure for `CN1C(=O)C2(CCN(CCO)C2)c2ccccc21` (centres undefined): 5.84%; for `O=C(Cc1ccsc1)N1CCCC(CNS(=O)(=O)Cc2ccccc2)C1` (centres undefined): 4.24%; for `O=C(CC1C=CCC1)N1CCc2ncnc(NCc3ccon3)c2CC1` (centres undefined): 22.8%.
The same measure for `Cc1cc(C)c(C(=O)N2CCCC(C(=O)CCc3ccccc3)C2)cn1` (centres undefined): -7.12%; for `Cc1ccsc1CN(CCCC(F)(F)F)Cc1ccccn1`: 0.107%.
Take `COc1ccc(Cn2cc(C(=O)N(C)Cc3ccn[nH]3)nn2)cc1`: the cytotoxicity at 10 µM came to 8.95%.
For `Fc1ccccc1-c1noc2c1CN(CCN1CCOCC1)CC2`, the cytotoxicity at 10 µM was 0.0119%.
The same measure for `O=C(NCCn1cccc1)C1CCCN(C2CCCC2)C1` (centres undefined): 0.301%; for `CCCN1CCC(Cc2noc(-c3cccnc3OC)n2)CC1`: -11.1%.
The value for `CC(C)(C)c1ccn(C2(C(=O)O)CCN(c3ccnc(N)n3)CC2)n1` was 3.63%.
The value for `COCCN(CC(N)=O)CC1CCCN(C2Cc3ccccc3C2)C1` (centres undefined) was -3.01%.
As to `CN1CCC(Cc2noc(-c3cccc4c3OCC4)n2)CC1`, the cytotoxicity at 10 µM is -4.71%.
The value for `O=C1N(Cc2ccc(F)c(F)c2)CCCC1(O)CNCc1ncc[nH]1` (centres undefined) was -4.27%; that for `Cc1noc(C(C)C)c1C(=O)NCc1cccnc1` was 3.93%; that for `Cc1oc(C(=O)O)cc1S(=O)(=O)Nc1ccccc1F` was -2.8%.
The same measure for `CC(C(=O)NCCN1CCN(C)CC1)n1cncn1` (centres undefined): 0.449%; for `CC(NC(=O)CSCC#N)c1ccc(Cl)cc1` (centres undefined): -2.13%.
The value for `Cc1cc(C)n(C2CCCN(C(=O)c3csc(C4CC4)n3)C2)n1` (centres undefined) was -2.51%; that for `Cc1ncc2c(n1)CN(CC(=O)Nc1nnc(C)s1)CC2` was 0.153%.
In the case of `Cc1cc(C)n(-c2ccc(CNCc3ccc(C)o3)cn2)n1`, the cytotoxicity at 10 µM was -6.57%.
The same measure for `O=C(CCS(=O)(=O)c1ccccc1)N1CCCC(n2cccn2)C1` (centres undefined): -14.7%; for `COc1cc(C(=O)NCc2ccc3c(c2)CCCN3C)cc(OC)c1Br`: -6.69%.
The same measure for `Cc1sc(-c2ccco2)nc1C(=O)N1CCCC1Cn1cccn1` (centres undefined): -11.2%; for `CC(C)(C)c1nc(CN(Cc2cccs2)C2CCS(=O)(=O)C2)no1` (centres undefined): -3.63%.
In the case of `COc1ccc(C2=CCN(C(=O)C3CCN(C)C(=O)C3)CC2)cc1` (centres undefined), the cytotoxicity at 10 µM was -9.09%.
The same measure for `Cc1nc(CN(Cc2ccccc2)C2CCS(=O)(=O)C2)oc1C` (centres undefined): -8.13%; for `N#Cc1ccc(F)c(CN2CCCC2Cn2cnc3ccccc32)c1` (centres undefined): 0.224%.
As for `Cc1noc(CN(Cc2ccc3c(c2)OCO3)Cc2ccc(C)o2)n1`, the cytotoxicity at 10 µM is -0.194%.
As for `Cc1nnc(C(C)N2CCN(Cc3ccc4c(c3)OCO4)CC2)o1` (centres undefined), the cytotoxicity at 10 µM was -11.6%.
The same measure for `Cc1nc(N2CCN(C(=O)c3ccsc3)CC2)c2cnn(C)c2n1`: -10.6%.
The same measure for `Cc1cc(C)cc(N(C)S(=O)(=O)c2cc(C(=O)O)cs2)c1`: -10.4%; for `Cc1nccn1C1CCCN(C(=O)c2ccc3c(c2)NC(=O)CO3)C1` (centres undefined): -11.5%.
The value for `CC(=O)N(Cc1noc(C)n1)C1CCN(Cc2ccncc2Cl)C1` (centres undefined) was 5.87%; that for `Cc1cc(S(=O)(=O)NCc2cccc(C(=O)N3CCCC3)c2)c(C)s1` was 3.13%; that for `Cc1noc(C)c1C(=O)N1C[C@H]2CCC[C@@]2(COc2ccccn2)C1` was -5.53%.
As for `CN(C)CCN1C(=O)CCCC12CCCN(C(=O)c1cc[nH]n1)C2` (centres undefined), the cytotoxicity at 10 µM is -0.225%.
For the molecule `CN1CCOCC2(CCCN(C(=O)c3ccccc3F)C2)C1` (centres undefined), the cytotoxicity at 10 µM is -91.4%.
The value for `O=C(N1CCOCC1)N1C[C@H]2CN(Cc3nccs3)C[C@H]2C1` was -80.8%; that for `CCO[C@H]1CO[C@@]2(CCCN(S(=O)(=O)c3cccnc3)C2)C1` was -86.2%.
The same measure for `CN(C)Cc1n[nH]c2c1CCN(Cc1cccs1)C2`: 1.63%.
The same measure for `CC(C)N1C[C@@H]2CN(C(=O)NCc3ccccc3)CCC[C@]2(C(=O)O)C1`: 9.37%.
Regarding `Cc1cc(CN2CC[C@H]3C[C@H](C(=O)N4CCC(C)CC4)O[C@H]3C2)no1`, the cytotoxicity at 10 µM was 1.34%.
With `c1cnc(N2CCN3C[C@H](Oc4cncnc4)C[C@H]3C2)nc1`, the cytotoxicity at 10 µM was determined as 7.97%.
The same measure for `CN1CCN(C(=O)[C@@H]2CC[C@@H]3[C@@H](CCN3c3ncccn3)O2)CC1`: 7.13%; for `Cc1ccc(CN2CC[C@@H]3OCCN(S(C)(=O)=O)[C@H]3CC2)s1`: 3.91%.
On to `Cn1cc(CN2C[C@@H]3COC[C@]3(CNC(=O)c3ccsc3)C2)cn1`, for which the cytotoxicity at 10 µM was -0.0273%.
The value for `c1cnc(N2CCC3(CCN(CC4CCOC4)C3)CC2)nc1` (centres undefined) was -0.877%.
With `COCCN1CCC2(CCN(c3ncccn3)CC2)C1=O`, the cytotoxicity at 10 µM worked out at 3.47%.
The value for `Cc1ncc(C(=O)N2C[C@@H]3CC[C@H]2CN(S(=O)(=O)N(C)C)C3)c(C)n1` was 16.9%.
